Assay outcomes from PubChem.
Only some compounds are listed: those with a hit (about 2.8% of all), similar ones and a draw of the others.
SIRT5 block: sirtuin-5 (human) deacylase inhibition. Q9NXA8. Purified SirT5, succinyl-peptide AMC, trypsin-coupled fluorescence. inhibition, % at 15 µM. actives 1.1% (n = 330,000); in the data active = inhibition above about 15%; inconclusive = no clear call, values can overlap the other calls
E-selectin induc: E-selectin induction on HUVECs | activation, % at 7.58 µM | P16581 | actives 0.37% (n = 260,000) | AID 686992 | HUVEC E-selectin immunofluorescence imaging; normalized: neutral wells 0, TNF-alpha wells 100;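 active = mean E-selectin-positive cell signal at least 10% of the positive control, reached in at least 60% of replicates, without over 20% cell loss; inconclusive = no rule given, readout overlaps actives, possibly toxicity-flagged; inactive = the rest, including those meeting only one limit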
Target sequence (P16581 whole entry, looked up): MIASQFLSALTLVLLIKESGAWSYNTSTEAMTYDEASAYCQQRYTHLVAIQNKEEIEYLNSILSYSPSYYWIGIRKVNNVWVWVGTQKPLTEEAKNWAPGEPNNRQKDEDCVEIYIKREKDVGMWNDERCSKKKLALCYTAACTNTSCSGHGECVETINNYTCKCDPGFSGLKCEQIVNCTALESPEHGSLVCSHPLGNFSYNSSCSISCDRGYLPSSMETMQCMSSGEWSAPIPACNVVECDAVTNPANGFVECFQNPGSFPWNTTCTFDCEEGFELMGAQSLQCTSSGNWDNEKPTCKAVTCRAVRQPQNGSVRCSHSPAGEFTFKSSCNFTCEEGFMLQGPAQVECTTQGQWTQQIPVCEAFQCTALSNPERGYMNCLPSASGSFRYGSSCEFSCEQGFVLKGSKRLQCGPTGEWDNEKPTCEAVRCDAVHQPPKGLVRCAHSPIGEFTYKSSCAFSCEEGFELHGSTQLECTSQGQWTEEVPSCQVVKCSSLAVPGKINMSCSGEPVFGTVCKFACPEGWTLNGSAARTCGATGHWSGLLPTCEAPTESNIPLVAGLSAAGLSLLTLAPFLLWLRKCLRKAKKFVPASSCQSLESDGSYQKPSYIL
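Test system – human umbilical vein endothelial cells (HUVEC), E-selectin induction · Input – 3,000 HUVEC seeded per well · Buffer or medium – EGM-2, gelatin · Compound dosing – single-point compound dose · Detection – immunofluorescence imaging · Measure – percent E-selectin-positive cells · Controls – TNF-alpha high, DMSO low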
DENV2 CPE rescue: DENV2-induced cell death inhibition; CPE inhibition, % at 9.99 µM; actives 1.7% (n = 350,000); DENV2-infected cells, cytopathic effect rescue, plate reader; AID 651640; in the data active = CPE inhibition above about 20%, passing the limit was not always enough; inconclusive = no clear call, values can overlap the other calls; tested in BHK-21 cells;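 also: 0% = median of neutral control wells and 100% = median of positive control wells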
* marks the source's active call; other numbers are inactive results.

Results for Cc1cccc(NC2=C(NCCO)C(=O)c3ccccc3C2=O)c1 ?
SIRT5 block: 1.9; E-selectin induc: 0.0; DENV2 CPE rescue: -0.4

What do the screens show for `C[C@@H]1CN([C@@H](C)CO)C(=O)c2cc(NC(=O)CCN3CCOCC3)ccc2O[C@H]1CN(C)Cc1ccncc1`?
SIRT5 block: -4.1; E-selectin induc: 31.5*; DENV2 CPE rescue: inconclusive

How did CO[C@@H](CN(C)CC1CCOCC1)[C@H](C)CN(C(=O)Nc1ccc(F)cc1)[C@H](C)CO do in these assays?
SIRT5 block: 16.3*; E-selectin induc: 0.0; DENV2 CPE rescue: -2.8

What do the screens show for `CC(C)Cc1cc(C(=O)N2CCC(N3CCC(C(=O)N4CCCC4)CC3)CC2)n[nH]1`?
SIRT5 block: 3.9; E-selectin induc: 0.0; DENV2 CPE rescue: -3.7

What do the screens show for `CCC(=O)Nc1ccc2c(c1)OC[C@@H](C)N(Cc1ccncc1)C[C@H](C)[C@H](OC)CN(C)C2=O`?
SIRT5 block: 5.3; E-selectin induc: -0.3; DENV2 CPE rescue: 11.3

Results for O=C(CCN1CCCCC1)NCC[C@H]1CC[C@H](NC(=O)Nc2ccc(F)cc2)[C@@H](CO)O1 ?
SIRT5 block: -1.0; E-selectin induc: -1.4; DENV2 CPE rescue: -10.5

What do the screens show for `Cc1noc(C)c1NC(=O)Nc1ccc2c(c1)C(=O)N([C@@H](C)CO)C[C@@H](C)[C@H](CN(C)Cc1ccncc1)OCCCC[C@H](C)O2`?
SIRT5 block: -2.4; DENV2 CPE rescue: -1.4

Results for COc1ccccc1S(=O)(=O)N1CC[C@@H]2[C@H]1c1cc(-c3ccc(C#N)cc3)ccc1N(C)[C@H]2CO ?
E-selectin induc: -0.4; DENV2 CPE rescue: 0.8

How did CCCCCC(=O)N1C[C@@H](O)[C@H](n2cc(C3CC3)nn2)C[C@@H]1c1ccccc1 do in these assays?
E-selectin induc: 0.6; DENV2 CPE rescue: -6.9

Results for COc1ccc(NC(=O)Nc2cccc3c2O[C@H](CN(C)Cc2ccc(C(=O)Nc4ccccc4N)cc2)[C@H](C)CN([C@H](C)CO)C3=O)cc1 ?
SIRT5 block: 3.3; E-selectin induc: 33.5*; DENV2 CPE rescue: -5.7

Results for COc1ccc(S(=O)(=O)N(C)C[C@@H]2Oc3cc(C4=CCCC4)ccc3S(=O)(=O)N([C@H](C)CO)C[C@H]2C)cc1 ?
SIRT5 block: 9.0; E-selectin induc: -0.2; DENV2 CPE rescue: -5.3

How did O=C1CNC[C@@H]2[C@@H](c3ccc(-c4ccccc4F)cc3)[C@H](CO)N12 do in these assays?
SIRT5 block: -0.7; E-selectin induc: -0.3; DENV2 CPE rescue: 4.5

Results for O=C(Nc1cc(F)ccc1F)N1CC(=O)N2[C@@H](CO)[C@H](c3ccc(C#CC4CCCCC4)cc3)[C@@H]2C1 ?
SIRT5 block: 17.7*; E-selectin induc: -0.5; DENV2 CPE rescue: -6.6

What do the screens show for `O=C(Cc1ccncc1)NCC[C@@H]1CC[C@@H](NC(=O)C2CCCC2)[C@@H](CO)O1`?
SIRT5 block: -2.5; E-selectin induc: 0.0; DENV2 CPE rescue: 3.3

What do the screens show for `C[C@@H]1CCCCO[C@@H](CN(C)C(=O)Nc2ccc(C(F)(F)F)cc2)[C@H](C)CN([C@@H](C)CO)C(=O)c2cc(NS(=O)(=O)c3ccc(F)cc3)ccc2O1`?
SIRT5 block: 6.2; DENV2 CPE rescue: 60.8*

Results for CCCC#Cc1ccc([C@@H]2[C@H]3CN(C(=O)Cc4cccnc4)CC(=O)N3[C@H]2CO)cc1 ?
SIRT5 block: -6.0; E-selectin induc: -0.3; DENV2 CPE rescue: inconclusive

What do the screens show for `C[C@@H]1CN([C@@H](C)CO)C(=O)c2cccc(NC(=O)c3ccc(-c4nccs4)cc3)c2O[C@@H]1CN(C)Cc1ccc(Oc2ccccc2)cc1`?
SIRT5 block: 12.3; E-selectin induc: inconclusive; DENV2 CPE rescue: 8.3

Results for COc1cccc(NC(=O)CN(C)C(=O)CC2CCCC2)c1 ?
SIRT5 block: -4.8; E-selectin induc: 0.3; DENV2 CPE rescue: -8.9

Results for C[C@H](CO)N1C[C@H](C)[C@@H](CN(C)Cc2ccc3c(c2)OCO3)Oc2ccc(NS(=O)(=O)c3ccc(Cl)cc3)cc2CC1=O ?
SIRT5 block: 17.9*; E-selectin induc: 0.4; DENV2 CPE rescue: 6.0

Results for O=C(N[C@@H]1CC[C@H](CC(=O)N2CCOCC2)O[C@H]1CO)c1ccccn1 ?
SIRT5 block: 1.6; E-selectin induc: 0.6; DENV2 CPE rescue: 2.3

What do the screens show for `C[C@@H]1CN([C@H](C)CO)C(=O)Cc2cc(NS(=O)(=O)c3cn(C)cn3)ccc2O[C@H]1CN(C)Cc1ccc(C(=O)Nc2ccccc2N)cc1`?
SIRT5 block: 7.7; E-selectin induc: -0.1; DENV2 CPE rescue: -2.0

How did COc1cc(CNCCNCC(C)O)ccc1OCc1ccc(Cl)nc1 (centres undefined) do in these assays?
SIRT5 block: -0.2; E-selectin induc: -1.8; DENV2 CPE rescue: 5.0

What do the screens show for `COc1ccc(S(=O)(=O)Nc2ccc3c(c2)CC(=O)N([C@H](C)CO)C[C@@H](C)[C@@H](CN(C)C(=O)NC2CCCCC2)O3)cc1`?
SIRT5 block: 4.4; E-selectin induc: 55.2*; DENV2 CPE rescue: inconclusive

How did O=C(CN1CCOCC1)NCC[C@H]1CC[C@H](NC(=O)Nc2ccc(F)cc2)[C@H](CO)O1 do in these assays?
SIRT5 block: 3.7; E-selectin induc: 0.0; DENV2 CPE rescue: -8.1

Results for Fc1cccc(CN2[C@@H]3CNC[C@H]2C3c2ccc(-c3ccncc3)cc2)c1 (some centres undefined) ?
SIRT5 block: 3.2; E-selectin induc: 0.4; DENV2 CPE rescue: 2.1

What do the screens show for `O=C(O)C1Nc2c(Cl)cc(Cl)c(Cl)c2C2C=CCC12` (centres undefined)?
SIRT5 block: 22.4*; DENV2 CPE rescue: 5.4

How did COC(=O)CN1C(=O)[C@H]2[C@@H](/C=C/c3ccccc3)N3C(=O)CN(Cc4ccccc4)C(=O)[C@@]3(C)[C@H]2C1=O do in these assays?
E-selectin induc: 0.3; DENV2 CPE rescue: 50.1*

What do the screens show for `Cc1noc(C)c1S(=O)(=O)Nc1ccc2c(c1)C(=O)N([C@H](C)CO)C[C@H](C)[C@@H](CN(C)Cc1ccc(Cl)c(Cl)c1)OCCCC[C@@H](C)O2`?
SIRT5 block: 1.9; E-selectin induc: 0.1; DENV2 CPE rescue: -0.5

How did CCC(=O)N(C)C[C@@H]1Oc2ncc(-c3ccc(C#N)cc3)cc2C(=O)N([C@H](C)CO)C[C@H]1C do in these assays?
SIRT5 block: -6.8; E-selectin induc: 0.6; DENV2 CPE rescue: 11.5

What do the screens show for `CCCCCCCNC(=O)C1(CC2CC(c3ccc(Cl)cc3)=NO2)CCN(C(=O)c2ccccc2)CC1` (centres undefined)?
SIRT5 block: -0.1; E-selectin induc: -0.2; DENV2 CPE rescue: -5.7

How did O=C(CCN1CCCCC1)N[C@@H]1CC[C@H](CCn2cc(-c3ccccc3)nn2)O[C@H]1CO do in these assays?
SIRT5 block: 1.3; E-selectin induc: 0.0; DENV2 CPE rescue: 0.7

Results for O=C(Nc1cccc(F)c1)N1CCCCN2[C@H](CO)[C@H](c3ccc(-c4ccccc4F)cc3)[C@H]2C1 ?
SIRT5 block: 0.2; E-selectin induc: -0.8; DENV2 CPE rescue: -1.8

Results for CCN(CC)C(=O)[C@H]1C[C@H](CC(=O)NC/C=C(\C)CCC=C(C)C)C(=O)N2CCc3c([nH]c4ccc(Cl)cc34)[C@]12C ?
SIRT5 block: -4.3; E-selectin induc: 0.0; DENV2 CPE rescue: -6.0

What do the screens show for `CCCC(=O)OC[C@H]1CN(C2CCCC2)S(=O)(=O)c2c(Oc3ccccc3)cccc2O1`?
SIRT5 block: -2.5; E-selectin induc: 8.4; DENV2 CPE rescue: -3.0

How did COc1ccccc1-c1cnc2c(c1)C(=O)N([C@H](C)CO)C[C@H](C)[C@H](CN(C)Cc1ccncc1)O2 do in these assays?
SIRT5 block: 0.0; E-selectin induc: 0.2; DENV2 CPE rescue: -3.5
